Screening data from PubChem BioAssay.
Only some compounds are listed: those with a hit (about 1.6% of all), similar ones and a draw of the others.
TCR CD3 inh: blocks the human TCR-CD3 interaction. TAMRA-labeled TCR probe fluorescence, biochemical. inhibition, % at 9.4 µM. actives 0.37% (n = 360,000); in the data active means inhibition above about 19%;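 further: recombinant mutant TCR 2C K166C tagged with TAMRA read by polarization; 0% = receptor in buffer alone and 100% = receptor with positive control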
mABHD4 FP: inhibitors of mouse ABHD4; Q8VD66; purified mABHD4, FP-Rh probe fluorescence polarization; inhibition, % at 8.92 µM; actives 0.54% (n = 370,000); AID 720543;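 active means inhibition exceeding the mean over every tested compound plus 3 SD, cut at about 30% in these data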;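 further: 0% = plate median of compound wells and 100% = S159A mutant with DMSO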
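Test system: mABHD4 protein | Buffer or medium: HEPES pH 7.0 buffer, 150 mM NaCl, 0.01% Pluronic F-127 | Probe or stimulus: FP-Rh fluorescent activity-based probe, added after compound pre-incubation | Timing: Pre-incubation 45 min, probe exposure 60 min, at 25 °C | Technique: Fluorescence polarization, excitation 525 nm, emission 598 nm, BODIPY TMR filters | Repeats: Single well per compound (singlicate)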
HTRA1 inhibitor: HTRA1 (human) protease inhibition. Q92743. recombinant HTRA1, FP-rhodamine activity-based probe, fluorescence polarization. inhibition, % at 5.96 µM. actives 0.5% (n = 340,000); in the data active means inhibition above about 36%;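 further: 0% = enzyme with DMSO and 100% = wells lacking enzyme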
SIAE inh: blocks human sialic acid acetylesterase. Q9HAT2. SIAE FP-Rh probe binding, fluorescence polarization. inhibition, % at 9.66 µM. actives 0.69% (n = 370,000);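 active means inhibition above a cutoff: mean of compounds within the control limits plus 3 SD of those, cut at about 17% in these data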;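 further: 0% = plate median of compound wells and 100% = probe without SIAE protein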
Target sequence (Q9HAT2 whole entry, looked up): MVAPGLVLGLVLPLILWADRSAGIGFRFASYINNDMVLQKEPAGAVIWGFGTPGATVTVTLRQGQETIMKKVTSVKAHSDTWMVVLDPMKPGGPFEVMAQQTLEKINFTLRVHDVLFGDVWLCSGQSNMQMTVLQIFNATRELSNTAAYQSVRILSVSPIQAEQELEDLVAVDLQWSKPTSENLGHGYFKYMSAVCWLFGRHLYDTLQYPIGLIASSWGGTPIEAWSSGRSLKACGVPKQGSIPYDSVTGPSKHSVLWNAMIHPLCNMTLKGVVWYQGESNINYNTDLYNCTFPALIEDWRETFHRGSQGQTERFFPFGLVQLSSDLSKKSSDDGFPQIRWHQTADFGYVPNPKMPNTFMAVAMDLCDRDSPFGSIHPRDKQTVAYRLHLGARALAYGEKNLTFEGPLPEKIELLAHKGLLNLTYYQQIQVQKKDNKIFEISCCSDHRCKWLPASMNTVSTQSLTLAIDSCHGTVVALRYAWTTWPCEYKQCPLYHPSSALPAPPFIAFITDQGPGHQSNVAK
DAGLB inh: blocks human DAGLB lipase activity | inhibition, % at 5.17 µM | Q8NCG7 | actives 0.059% (n = 340,000) | AID 504411 | HEK293T DAGLB membrane lysate, EnzChek fluorogenic substrate; in the data active means inhibition above about 34%;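 further: 0% = enzyme with vehicle and 100% = wells lacking enzyme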
HTRA1 inh conf: confirmation of human HTRA1 inhibitors. inhibition, % at 5.96 µM. shares compounds with HTRA1 inhibitor. AID 540248. actives 66% (n = 1,600). recombinant HTRA1, FP-rhodamine activity-based probe, fluorescence polarization;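 active means mean inhibition over three repeats above a set limit taken from the earlier primary screen, cut at about 37% in these data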;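 further: 0% = HTRA1 with DMSO and 100% = wells lacking HTRA1; inhibitors block probe binding so polarization drops and inhibition rises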
Numbers without * were called inactive; x = no result given; + = active, no number.

SMILES | TCR CD3 inh | mABHD4 FP | HTRA1 inhibitor | SIAE inh | DAGLB inh | HTRA1 inh conf
C[C@H]1[C@@H](OC(=O)NCc2ccc(Cl)c(Cl)c2)CC[C@@]23CCCN2C(=O)CCC[C@@H]13 | x | 2.4 | x | -2.8 | x | x
CCCC(=O)NC(c1cccs1)c1cc(Cl)c2cccnc2c1O (stereo not drawn) | -4.0 | 7.9 | 63.4* | 15.9 | 16.1 | 56.2*
O=C(CCl)N1c2ccccc2OCC1c1ccccc1 (stereo not drawn) | 2.0 | 0.1 | 0.5 | 4.3 | 0.5 | x
O=C1CCC(C(=O)OCC(=O)c2ccccc2)N1 (stereo not drawn) | -8.1 | 4.3 | 2.6 | -4.8 | 0.6 | x
CN(C)CCCNc1cc(C(C)(C)C)nc2c(-c3ccc(Cl)cc3)cnn12 | -8.9 | 26.3 | 49.3* | 6.4 | 0.4 | 69.8*
CCCC(=O)NC(c1ccc2c(c1)OCO2)c1cc(Cl)c2cccnc2c1O (stereo not drawn) | x | x | 62.4* | x | 25.9 | 59.3*
CCOc1ccc(N2C(=O)CS/C2=C(\C(Cl)=C(Cl)Cl)[N+](=O)[O-])cc1 | x | x | 41.5* | x | 10.5 | +
CCOc1ccc(N2C(=O)CNC2=S)cc1 | -3.2 | -3.0 | 3.7 | 3.4 | -1.6 | x
O=C(Nc1ccc2nc(-c3ccco3)c(-c3ccco3)nc2c1)N1CCN(c2ccccn2)CC1 | 34.5* | 29.8* | 43.1* | 21.6* | 6.0 | -21.4
COc1ccccc1NC(=S)NCCc1c[nH]c2ccccc12 | 0.9 | -0.3 | -0.5 | 2.9 | 1.3 | x
O=C(N[C@H](Cc1ccccc1)C(=O)N1CCCN(Cc2ccccc2F)CC1)[C@H]1O[C@@H](n2ccc(=O)[nH]c2=O)[C@H](O)[C@@H]1O | -0.7 | -7.6 | x | -7.2 | x | x
O=C(C1CCN(c2nc(-c3ccc(Br)cc3)cs2)CC1)N1CCNCC1 | x | 7.5 | x | 6.0 | x | x
OC(COCc1ccccc1)CN1CCc2ccccc2C1 (stereo not drawn) | -5.0 | -4.1 | -1.1 | -4.6 | -1.5 | x
CC(=O)Nc1cccc(C(C)C2=CCCCC2)c1 (stereo not drawn) | x | -12.0 | x | -2.1 | x | x
CN(C)c1ccc(N=Cc2cccn2C)cc1 | 14.3 | 35.4* | 41.6* | 14.8 | 9.3 | 7.5
O=C(NC1CC1)C1Nc2ccc(OC(F)(F)F)cc2C2C=CCC12 (stereo not drawn) | -12.2 | 28.0 | 48.3* | 3.5 | 2.5 | -2.7
CCOC(=O)C1=C(C(=O)OCC)C2N(Cc3ccc(C#N)cc3)c3ccccc3[C@@]23C[C@@H](C(=O)OC)N(S(=O)(=O)c2cccs2)C3=N1 (stereo partly drawn) | -2.9 | -1.4 | x | 6.3 | x | x
O=S1(=O)CC(N2CCCC2)CN1 (stereo not drawn) | x | 1.9 | x | 2.8 | x | x
C=CCN(C)CC#Cc1ccc(OC)cc1 | x | 0.2 | x | 1.4 | x | x
COc1ccccc1NS(=O)(=O)c1cc(N)ccc1N1CCOCC1 | -3.7 | 3.1 | 37.0* | 6.4 | -3.0 | -13.2
CCCn1c(CNc2ccccc2O)nc2ccccc21 | -4.6 | 26.8 | 44.2* | 6.2 | 6.3 | 59.3*
CCOc1ccc(-n2c(SC/C=C/c3ccccc3)nnc2-c2cccs2)cc1 | x | -17.3 | x | 6.5 | x | x
COC(=O)C1CN(C2CC2)CCS(=O)(=O)N1Cc1cn(Cc2ccccc2)nn1 (stereo not drawn) | x | 0.8 | x | 6.3 | x | x
O=C(CSc1nncn1-c1ccccn1)Nc1cccc(Cl)c1 | -5.4 | -2.1 | 4.4 | -0.5 | -1.5 | x
CCCC(=O)NC(c1ccco1)c1cc(Cl)c2cccnc2c1O (stereo not drawn) | -2.1 | 5.3 | 47.3* | 14.2 | 13.6 | 54.2*
SMILES | TCR CD3 inh | mABHD4 FP | HTRA1 inhibitor | SIAE inh | DAGLB inh | HTRA1 inh conf
Cc1ccc(S(=O)(=O)NC(=O)Nc2ccc(N(C)C)cc2)cc1 | 5.6 | 25.0 | 43.9* | 4.7 | 7.5 | 44.8*
C/C(N=Nc1nc2ccccc2s1)=N\Nc1ccccc1O | 6.5 | 28.0 | 67.6* | 10.0 | 33.7 | 73.6*
C[C@H]1[C@H](NC(=O)c2cccc(Cl)c2)CC[C@@]23CCCN2C(=O)CCC[C@@H]13 | x | -0.3 | x | -5.4 | x | x
CCOc1ccc(/C=C2\NCCc3cc(OCC)c(OCC)cc32)cc1OCC | x | 3.0 | x | -3.7 | x | x
COc1c(-c2ccc(O)c(O)c2)oc2cc(O)cc(O)c2c1=O | 16.5 | 21.2 | 37.1* | 2.5 | 4.2 | 48.4*
O=C1C=CC(=O)N1c1ccc(Nc2ccccc2)cc1 | -25.2 | 21.1 | 52.6* | 6.9 | 11.8 | 17.9
CN(C)c1ccc(NC(=O)Cn2cc3c(n2)CCCC3)cc1 | -9.4 | 4.9 | 43.7* | 3.4 | 4.0 | 59.4*
O=C(Nc1ccc(C(F)(F)F)cc1)OC1CC2CC1[C@H]1CCCCN1[C@H]2Cc1ccccc1 (stereo partly drawn) | x | 0.5 | x | -4.2 | x | x
COC(=O)C1=C(C)N(Cc2ccccc2C(F)(F)F)C(=NCc2ccccc2)NC1c1cccc(F)c1 (stereo not drawn) | 3.4 | 4.0 | x | -7.8 | x | x
COC(=O)C1=C(C)N(Cc2ccc(C(F)(F)F)cc2)C(=NCc2ccccc2C(F)(F)F)NC1c1ccc(Cl)cc1 (stereo not drawn) | -3.6 | 4.7 | x | -5.9 | x | x
COc1ccc(OC)c(S(=O)(=O)N2CCCCC2C(=O)N2CCCN(C)CC2)c1 (stereo not drawn) | x | -1.4 | x | 9.8 | x | x
O=C1NCCC12C(=O)Nc1ccccc12 (stereo not drawn) | 2.7 | 2.3 | 1.7 | 2.5 | 0.2 | x
O=C([C@@H]1C[C@H]1c1ccccc1)N1CCC(Oc2cccnc2)CC1 | x | 2.4 | x | 5.9 | x | x
COCCCN1C(=O)[C@H](CC(=O)NCCc2ccccc2OC)[C@]2(C(=O)OC)CCCCC=C12 | x | -0.7 | x | -6.2 | x | x
C/C(=N\NC(=O)CSc1nc2ccccc2o1)c1cccc(O)c1 | 8.3 | 8.4 | 50.9* | 3.6 | -0.9 | -1.3
COc1cc(/C=C(\C#N)C(=O)c2ccc(O)c(O)c2)cc(I)c1O | 23.1* | -6.2 | 41.0* | -9.8 | 10.2 | 29.6
O=C(O)C1=C2C(=O)Nc3cccc(c32)C2(C1)C(=O)Nc1ccccc12 (stereo not drawn) | 0.1 | 32.9* | 36.9* | 8.6 | 2.0 | 11.9
CC(C)c1ccc(-c2nc(N3CCCCC3)[nH]c(=O)c2C#N)cc1 | 8.3 | 10.4 | -4.5 | 3.2 | -2.8 | x
Cc1ccc(CNc2ccc(N3CCOCC3)cc2)s1 | 0.4 | 27.2 | 36.4* | 8.1 | -0.6 | 3.1
COc1ccccc1Nc1ccc(N)cc1 | 2.1 | 24.1 | 67.9* | 9.6 | 9.2 | 55.5*
CCC(C)(C)C(=O)N1CCC(C(=O)NC2CCCc3ccccc32)CC1 (stereo not drawn) | x | -0.1 | x | -6.1 | x | x
Cc1ccc2c(c1)c1c(n2C)-c2[nH]ncc2CC1 | 4.0 | 24.6 | 37.0* | 20.7* | 5.7 | 19.8
Cc1cc2ccccc2n1CCNC(=O)C1CCCCC1 | 15.6 | 11.6 | 36.3* | -5.7 | -0.1 | 0.8
C/C(=N\N=c1/sc2ccccc2n1C)c1ccccn1 | -2.4 | -4.2 | -1.8 | -1.9 | -7.9 | x
O=[N+]([O-])c1ccc2c(c1Nc1ccccc1)=NC1(CCCCC1)N=2 | 6.7 | 7.4 | 15.0 | 3.5 | 10.4 | x
CCOC(=O)C1Nc2ccc(OC(F)(F)F)cc2C2C=CCC12 (stereo not drawn) | -0.9 | 11.3 | 57.8* | 6.2 | 8.8 | 55.3*
